Key:
[1] = Cytotoxicity against human RBC assessed as hemolysis after 1 hr by microplate reader method; format: cell-based, Erythrocyte; conditions: red blood cells (RBC)
In short: (§1)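 Washed RBCs from EDTA blood of healthy donors mixed 1:1 with compound in PBS (100 to 6.25 μM), 1 h at 37 °C, then centrifuged. Supernatant absorbance at 550 nm, reference 620 nm; % hemolysis = (A − A0)/(Amax − A0) × 100, PBS background, water as 100%. Triplicates.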

[2] = Cytotoxicity against human RBC assessed as hemolysis at 100 uM after 1 hr by microplate reader method; format: cell-based, Erythrocyte; conditions: red blood cells (RBC), read-out: Activity; in short: as §1
Leishmania infantum [3] = experiment: Antileishmanial activity against Leishmania infantum A1 amastigotes infected in human THP1 cells assessed as reduction in intracellular parasite load after 48 hrs by Giemsa staining; format: functional, organism-based; conditions: A1, THP-1, 48 h
In short: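 THP-1 differentiated with 1 μM retinoic acid for 72 h, then infected overnight with L. infantum promastigotes at 8:1 parasite/cell, 37 °C/5% CO2. Free parasites removed over Histopaque 1077; cells at 4 × 10^5/mL exposed to compound 48 h at 37 °C/5% CO2. Infected cells counted microscopically after Giemsa staining; IC50 ± σ by sigmoidal regression, three independent experiments.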

[4] = Ratio of miltefosine HC50 to compound HC50 for human RBC; format: cell-based, Erythrocyte; conditions: red blood cells (RBC), read-out: Ratio IC50
[5] = Cytotoxicity against human THP1 cells after 48 hrs by propidium iodide and SYBR14 satining-base flow cytometry; format: cell-based; conditions: THP-1 cells
In short: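 THP-1 cells at 1×10^6 cells/mL treated with compound (50 to 1.56 μM); stained with 12 μM PI and 100 nM SYBR-14 and live/dead ratio read by flow cytometry (488 nm laser; 545 and 645 nm emission). Incubation time given as 72 h in methods, 48 h in figure legend. Triplicates; CC50 derived from dose–response.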

[6] = Aqueous solubility in water by UV spectrophotometry; conditions: buffer
Leishmania infantum [7] = experiment: Ratio of miltefosine IC50 to compound IC50 for Leishmania infantum A1 amastigotes infected in human THP1 cells; format: functional, THP-1
Leishmania infantum [8] = experiment: Antileishmanial activity against Leishmania infantum MHOM/TN/80/IPT1/LEM 235 promastigotes after 72 hrs by propidium iodide and SYBR14 satining-base flow cytometry; format: functional, organism-based; conditions: MHOM/TN/80/IPT1/LEM 235, 72 h
In short: (§2)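 Promastigotes grown in RPMI 1640 with 10% FCS, L-glutamine and antibiotics at 26 °C; seeded at 1×10^6 cells/mL with compound (DMSO/ethanol 50:50 stock, 2-fold dilutions 100 to 0.8 μM in medium) at 26 °C for 72 h. Stained with 12 μM PI and 100 nM SYBR-14 in HEPES-buffered saline with 10% BSA; live/dead read by flow cytometry. IC50 ± σ by sigmoidal regression, three independent experiments.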

Leishmania donovani = experiment: Antileishmanial activity against Leishmania donovani MHOM/IN/80/DD8/LEM 703 promastigotes after 72 hrs by propidium iodide and SYBR14 satining-base flow cytometry; format: functional, organism-based; conditions: MHOM/IN/80/DD8/LEM 703, 72 h; in short: as §2

SMILES: O=[N+]([O-])c1cc(C(F)(F)F)cc([N+](=O)[O-])c1Nc1cccc(O)c1
- HC50 at 1 h [1]: > 100 µM
- hemolysis at 1 h, 100 µM [2]: 1.4%
- IC50 (Leishmania infantum [3]): 2.2 µM
- selectivity ratio [4]: 2
- CC50 at 48 h [5]: 35 µM
- solubility [6]: 9.5 ppm

SMILES: O=[N+]([O-])c1cc(C(F)(F)F)cc([N+](=O)[O-])c1Nc1ccccc1O
- HC50 at 1 h [1]: > 100 µM
- hemolysis at 1 h, 100 µM [2]: 1.2%
- IC50 (Leishmania infantum [3]): 1.1 µM
- Ratio IC50 (Leishmania infantum [7]): 2.5
- selectivity ratio [4]: 2
- CC50 at 48 h [5]: > 50 µM
- solubility [6]: 20 ppm

SMILES: CN(C)c1c([N+](=O)[O-])cc(C(F)(F)F)cc1[N+](=O)[O-]
- HC50 at 1 h [1]: > 100 µM
- hemolysis at 1 h, 100 µM [2]: 0%
- IC50 (Leishmania infantum [8]): > 100 µM
- IC50 (Leishmania donovani): > 100 µM
- IC50 (Leishmania infantum [3]): 7.3 µM
- selectivity ratio [4]: 2
- CC50 at 48 h [5]: > 50 µM
- solubility [6]: 4.6 ppm

SMILES: CCCCCN(CCO)c1c([N+](=O)[O-])cc(C(F)(F)F)cc1[N+](=O)[O-]
- HC50 at 1 h [1]: > 100 µM
- hemolysis at 1 h, 100 µM [2]: 0.8%
- IC50 (Leishmania infantum [3]): > 50 µM
- selectivity ratio [4]: 2
- CC50 at 48 h [5]: > 50 µM
- solubility [6]: 6 ppm

SMILES: CCCCCCN(CCO)c1c([N+](=O)[O-])cc(C(F)(F)F)cc1[N+](=O)[O-]
- HC50 at 1 h [1]: > 100 µM
- hemolysis at 1 h, 100 µM [2]: 0.7%
- IC50 (Leishmania infantum [3]): > 50 µM
- selectivity ratio [4]: 2
- CC50 at 48 h [5]: 10 µM
- solubility [6]: 5.7 ppm

SMILES: CCCN(CCO)c1c([N+](=O)[O-])cc(C(F)(F)F)cc1[N+](=O)[O-]
- HC50 at 1 h [1]: > 100 µM
- hemolysis at 1 h, 100 µM [2]: 0.2%
- IC50 (Leishmania infantum [8]): > 100 µM
- IC50 (Leishmania donovani): > 100 µM
- IC50 (Leishmania infantum [3]): > 50 µM
- selectivity ratio [4]: 2
- CC50 at 48 h [5]: > 50 µM
- solubility [6]: 72.3 ppm

SMILES: O=[N+]([O-])c1cc(C(F)(F)F)cc([N+](=O)[O-])c1N1CCOCC1
- HC50 at 1 h [1]: > 100 µM
- hemolysis at 1 h, 100 µM [2]: 0.3%
- IC50 (Leishmania infantum [8]): > 100 µM
- IC50 (Leishmania donovani): > 100 µM
- IC50 (Leishmania infantum [3]): 0.5 µM
- Ratio IC50 (Leishmania infantum [7]): 5
- selectivity ratio [4]: 2
- CC50 at 48 h [5]: > 50 µM
- solubility [6]: 18.6 ppm

SMILES: CCCCN(CCO)c1c([N+](=O)[O-])cc(C(F)(F)F)cc1[N+](=O)[O-]
- HC50 at 1 h [1]: > 100 µM
- hemolysis at 1 h, 100 µM [2]: 0.5%
- IC50 (Leishmania infantum [8]): > 100 µM
- IC50 (Leishmania donovani): > 100 µM
- IC50 (Leishmania infantum [3]): 1.2 µM
- Ratio IC50 (Leishmania infantum [7]): 2.5
- selectivity ratio [4]: 2
- CC50 at 48 h [5]: > 50 µM
- solubility [6]: 22.6 ppm

SMILES: O=[N+]([O-])c1cc(C(F)(F)F)cc([N+](=O)[O-])c1N1CCCCC1
- HC50 at 1 h [1]: > 100 µM
- hemolysis at 1 h, 100 µM [2]: 1.2%
- IC50 (Leishmania infantum [3]): > 50 µM
- selectivity ratio [4]: 2
- CC50 at 48 h [5]: > 50 µM
- solubility [6]: 0.8 ppm

SMILES: CCN(CCO)c1c([N+](=O)[O-])cc(C(F)(F)F)cc1[N+](=O)[O-]
- HC50 at 1 h [1]: > 100 µM
- hemolysis at 1 h, 100 µM [2]: 0.4%
- IC50 (Leishmania infantum [8]): > 100 µM
- IC50 (Leishmania donovani): > 100 µM
- IC50 (Leishmania infantum [3]): > 50 µM
- selectivity ratio [4]: 2
- CC50 at 48 h [5]: > 50 µM
- solubility [6]: 157.4 ppm

SMILES: O=[N+]([O-])c1cc(C(F)(F)F)cc([N+](=O)[O-])c1Nc1ccc(O)cc1
- HC50 at 1 h [1]: > 100 µM
- hemolysis at 1 h, 100 µM [2]: 1.4%
- IC50 (Leishmania infantum [8]): 2.2 µM
- IC50 (Leishmania donovani): 0.6 µM
- IC50 (Leishmania infantum [3]): 1.8 µM
- selectivity ratio [4]: 2
- CC50 at 48 h [5]: 40 µM
- solubility [6]: 11.4 ppm

SMILES: O=[N+]([O-])c1cc(C(F)(F)F)cc([N+](=O)[O-])c1NC1CCCCC1
- HC50 at 1 h [1]: > 100 µM
- hemolysis at 1 h, 100 µM [2]: 1.1%
- IC50 (Leishmania infantum [3]): 9.1 µM
- selectivity ratio [4]: 2
- CC50 at 48 h [5]: > 50 µM
- solubility [6]: 0.1 ppm

SMILES: CCCCCCCCCCCCCCCCOP(=O)([O-])OCC[N+](C)(C)C [MILTEFOSINE]
- HC50 at 1 h [1]: 38.3 µM
- IC50 (Leishmania infantum [3]): 2.7 µM
- CC50 at 48 h [5]: 28.6 µM

SMILES: CCCN(CCC)c1c([N+](=O)[O-])cc(C(F)(F)F)cc1[N+](=O)[O-] [TRIFLURALIN]
- HC50 at 1 h [1]: > 100 µM
- hemolysis at 1 h, 100 µM [2]: 1.3%
- IC50 (Leishmania infantum [8]): > 100 µM
- IC50 (Leishmania donovani): > 100 µM
- IC50 (Leishmania infantum [3]): > 50 µM
- selectivity ratio [4]: 2
- CC50 at 48 h [5]: > 50 µM
- solubility [6]: 0.5 ppm

Source: ChEMBL document CHEMBL1157671, “Synthesis and biological evaluation of trifluralin analogues as antileishmanial agents” (Bioorg Med Chem, 2010)
